The results in this text go back to ChEMBL document CHEMBL1121762, “2-(Isoxazolylethenyl)phenoxypropanolamines: a new class of beta-receptor antagonists with antihypertensive activity” (1981).

Common to all, as to assay type: functional
The test system of assay [1] is Rattus norvegicus. Nature of the assay: Dose required for antihypertensive activity in spontaneous hypertensive rats after oral administration. Summed up: (§1)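 Male SH rats (Okamoto strain), 250-380 g, groups of four to eight, dosed orally. Systolic pressure by tail cuff at 35 °C ambient, before and 2 h after dosing. ED20 = dose lowering systolic pressure 20%, corrected for placebo controls; from log dose vs Δ% regression; relative potency vs labetalol (=1.0).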

The subject of assay [2] is Rattus norvegicus. Nature of the assay: Dose required for hypotensive activity in anesthetized rat after intravenous administration. Summed up: (§2)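 Male Sprague-Dawley rats, 230-280 g, anesthetized with urethane 1.78 g/kg ip; groups of two to five. Compound given iv. Mean carotid arterial pressure recorded by transducer. ED20 = dose lowering mean carotid pressure by 20%; 95% confidence limits; relative potency versus labetalol (=1.0).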

In assay [3] the test system is Rattus norvegicus. Nature of the assay: Dose required for inhibition of isoproterenol-induced tachycardia in pithed rat after intravenous administration. Summed up:
(§3)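 Male Sprague-Dawley rats, 200-240 g, anesthetized with amobarbital 120 mg/kg ip, pithed and ventilated via tracheal cannula; groups of two to five. Isoproterenol 0.1 μg/kg iv given before and 5 min after iv compound; heart rate by rate meter. ED50 = dose halving tachycardia; 95% confidence limits; relative potency vs labetalol (=1.0).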

Assay [4] concerns Rattus norvegicus. Nature of the assay: Relative potency required for hypotensive activity in anesthetized rat. Summed up:
as §2

In assay [5] the test system is Rattus norvegicus. Nature of the assay: Relative potency required for inhibition of isoproterenol-induced tachycardia in pithed rat after intravenous administration. Summed up:
as §3

In assay [6] the test system is Rattus norvegicus. Description: Relative potency required for antihypertensive activity in spontaneous hypertensive rats after oral administration. The gist of the method: as §1
Assay [7] is filed under the species Rattus norvegicus. Nature of the assay: Relative potency required for inhibition of L-phenylephrine-induced pressor response in pithed rats. The gist of the method:
(§4)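 Pithed male Sprague-Dawley rats, 200-240 g, amobarbital 120 mg/kg ip, artificially ventilated; three to five per dose. l-Phenylephrine 1.47 μg/kg iv before and 5 min after iv compound; carotid pressure recorded. ED50 = dose halving phenylephrine pressor rise; 95% confidence limits; relative potency vs labetalol (=1.0).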

Assay [8] relates to Rattus norvegicus. Nature of the assay: Dose required for inhibition of L-phenylephrine-induced pressor response in pithed rats after intravenous administration. The gist of the method:
as §4

Assay [9] concerns Rattus norvegicus. Nature of the assay: Dose of compound required for hypotensive activity in anesthetized rat. The gist of the method: as §2

A word on the ED50: it is the dose at which the effect has come halfway, by size or by number of responders. Regarding `COc1ccc(CCC(C)(C)NCC(O)COc2ccccc2/C=C/c2cc(C)no2)cc1` (stereo not given), the ED20 in the assay with Rattus norvegicus [1] is about 21.5 mg/kg; in the assay on Rattus norvegicus [2], about 1 mg/kg. In the assay with Rattus norvegicus [3], the ED50 was about 0.215 mg/kg. Moreover, the Relative potency in the assay on Rattus norvegicus [4] was about 5.2; in the assay with Rattus norvegicus [5], about 0.7; with Rattus norvegicus [6] it was about 2.2.
`Cc1cc(/C=C/c2ccccc2OCC(O)CNC(C)CCc2ccc(O)cc2)on1` (stereo not given): the ED20 in the assay on Rattus norvegicus [1] is about 46.4 mg/kg; with Rattus norvegicus [2], 0.49 mg/kg. The 50% effect level with Rattus norvegicus [3] (ED50) was put at a dose of 0.011 mg/kg. For the same molecule, the Relative potency is recorded as 10.6 with Rattus norvegicus [4], 12.7 with Rattus norvegicus [5] and about 1 in the assay with Rattus norvegicus [6].
With `Cc1noc(/C=C/c2ccccc2OCC(O)CNC(C)(C)C)c1[N+](=O)[O-]` (stereo not given), the ED20 with Rattus norvegicus [1] was over 21.5 mg/kg; with Rattus norvegicus [2], about 1 mg/kg. This molecule gave an ED50 in the assay with Rattus norvegicus [3] of about 0.0681 mg/kg. For the same molecule, the results for the Relative potency with Rattus norvegicus [4] and in the assay with Rattus norvegicus [5] were about 5.2 and about 2.1, respectively.
As to `Cc1noc(/C=C/c2ccccc2OCC(O)CNC(C)(C)C)c1C` (stereo not given), the ED20 was over 21.5 mg/kg with Rattus norvegicus [1] and about 0.68 mg/kg with Rattus norvegicus [2]. Further, the ED50 in the assay with Rattus norvegicus [3] is about 0.0215 mg/kg. Besides, the Relative potency in the assay with Rattus norvegicus [4] is reported as about 7.6; with Rattus norvegicus [5], about 6.5.
Consider `Cc1cc(/C=C/c2ccccc2OCC(O)CNC(C)CCc2ccccc2)on1` (stereo not given), for which the ED20 in the assay on Rattus norvegicus [1] was about 46.4 mg/kg; with Rattus norvegicus [2], about 1 mg/kg. The ED50 in the assay with Rattus norvegicus [3] was about 0.0464 mg/kg. Besides, the Relative potency is listed as about 5.2 in the assay on Rattus norvegicus [4], about 3 with Rattus norvegicus [5] and about 1 in the assay with Rattus norvegicus [6].
For `COc1ccc(CC(C)NCC(O)COc2ccccc2/C=C/c2cc(C)no2)cc1OC` (stereo not given), the ED20 with Rattus norvegicus [1] is over 21.5 mg/kg; in the assay on Rattus norvegicus [2] it was about 2.15 mg/kg. The same molecule registered an ED50 in the assay on Rattus norvegicus [3] of about 0.464 mg/kg. The Relative potency in the assay with Rattus norvegicus [4] is reported as about 2.4; in the assay on Rattus norvegicus [5], about 3.
The corresponding values for `Cc1cc(/C=C/c2ccccc2OCC(O)CNC(C)C)on1` (stereo not given) are over 21.5 mg/kg, about 0.65 mg/kg, 0.006 mg/kg, 8 and 23.3.
The corresponding values for `Cc1noc(/C=C/c2ccccc2OCC(O)CNC(C)(C)C)c1Cl` (stereo not given) are over 21.5 mg/kg, about 1 mg/kg, 0.014 mg/kg, about 5.2 and 10.
With `Cc1cc(/C=C/c2ccccc2OCC(O)CNC(C)(C)CCc2ccc(O)cc2)on1` (stereo not given), the ED20 in the assay with Rattus norvegicus [1] was about 21.5 mg/kg; in the assay on Rattus norvegicus [2], about 1 mg/kg. Further, the 50% effective dose (ED50) in the assay on Rattus norvegicus [3] is about 0.0215 mg/kg. Moreover, the Relative potency in the assay with Rattus norvegicus [4] is recorded as about 5.2; with Rattus norvegicus [5], about 6.5; in the assay on Rattus norvegicus [6], about 2.2.
As to `Cc1cc(/C=C/c2ccccc2OCC(O)CNC2CC2)on1` (stereo not given), the ED20 with Rattus norvegicus [1] was about 21.5 mg/kg; with Rattus norvegicus [2], about 1.47 mg/kg. Also, the ED50 with Rattus norvegicus [3] was 0.0091 mg/kg; in the assay with Rattus norvegicus [8], 0.63 mg/kg. Also, the Relative potency with Rattus norvegicus [4] is on record as about 3.5; in the assay listed under Rattus norvegicus [7], 0.8; in the assay with Rattus norvegicus [5], 15.4; in the assay on Rattus norvegicus [6] it was about 2.2.
Turning to `CC(C)NCC(O)COc1ccccc1/C=C/c1cc(Cl)no1` (stereo not given), the ED20 with Rattus norvegicus [1] was over 21.5 mg/kg; with Rattus norvegicus [9], 0.68 mg/kg. The same molecule showed an ED50 in the assay on Rattus norvegicus [3] of 0.0464 mg/kg. The Relative potency in the assay with Rattus norvegicus [4] was determined as 7.6; in the assay on Rattus norvegicus [5], 3.
Regarding `COCc1cc(/C=C/c2ccccc2OCC(O)CNC2CC2)on1` (stereo not given), the ED20 is about 10 mg/kg in the assay with Rattus norvegicus [1] and about 1 mg/kg in the assay with Rattus norvegicus [2]. Besides, the ED50 is about 0.01 mg/kg with Rattus norvegicus [3] and 0.73 mg/kg with Rattus norvegicus [8]. Besides, the Relative potency is on record as about 5.2 in the assay with Rattus norvegicus [4], 0.6 in the assay listed under Rattus norvegicus [7], about 14 in the assay with Rattus norvegicus [5] and about 4.8 in the assay with Rattus norvegicus [6].
Consider `CCc1cc(/C=C/c2ccccc2OCC(O)CNC(C)C)on1.Cl` (stereo not given), for which the ED20 in the assay with Rattus norvegicus [1] stood at 9.38 mg/kg; with Rattus norvegicus [2], 0.41 mg/kg. The same molecule had an ED50 in the assay on Rattus norvegicus [3] of about 0.0215 mg/kg. For the same molecule, the Relative potency in the assay with Rattus norvegicus [4] was 12.7; with Rattus norvegicus [5], about 6.5; in the assay on Rattus norvegicus [6], 5.1.
Take `Cc1cc(/C=C/c2ccccc2OCC(O)CNC(C)(C)C)on1.Cl` (stereo not given): the ED20 in the assay on Rattus norvegicus [1] was determined as 14.5 mg/kg; in the assay with Rattus norvegicus [2] it was 0.4 mg/kg. For the same molecule, the ED50 in the assay on Rattus norvegicus [3] was 0.0088 mg/kg; with Rattus norvegicus [8] it was 0.12 mg/kg. Also, the Relative potency worked out at 13 in the assay on Rattus norvegicus [4], 3.9 in the assay listed under Rattus norvegicus [7], 15.9 in the assay on Rattus norvegicus [5] and 3.3 with Rattus norvegicus [6].
As to `Cc1cc(C=Cc2ccccc2OCC(O)CNC(C)(C)C)no1.Cl` (stereo not given), the ED20 in the assay with Rattus norvegicus [1] was about 21.5 mg/kg; with Rattus norvegicus [2], about 2.15 mg/kg. In the assay on Rattus norvegicus [3], the ED50 came out at 0.013 mg/kg. Further, the Relative potency in the assay with Rattus norvegicus [4] is about 2.4; in the assay on Rattus norvegicus [5] it was 10.8; with Rattus norvegicus [6] it was about 2.2.
As for `CCc1cc(/C=C/c2ccccc2OCC(O)CNC(C)(C)C)on1.Cl` (stereo not given), the ED20 with Rattus norvegicus [1] was over 21.5 mg/kg; in the assay on Rattus norvegicus [2], 0.93 mg/kg. The same molecule came in with an ED50 with Rattus norvegicus [3] of about 0.0215 mg/kg. The results for the Relative potency with Rattus norvegicus [4] and in the assay on Rattus norvegicus [5] were 5.6 and about 6.5, respectively.
Consider `COCc1cc(/C=C/c2ccccc2OCC(O)CNC(C)C)on1.Cl` (stereo not given), for which the ED20 with Rattus norvegicus [1] was 18.2 mg/kg; in the assay on Rattus norvegicus [2] it was about 1 mg/kg. Besides, the ED50 stood at 0.0064 mg/kg with Rattus norvegicus [3] and 0.61 mg/kg with Rattus norvegicus [8]. In addition, the Relative potency is given as about 5.2 in the assay on Rattus norvegicus [4], 0.8 in the assay filed under Rattus norvegicus [7], 21.9 in the assay with Rattus norvegicus [5] and 2.6 in the assay with Rattus norvegicus [6].
For `COCc1cc(/C=C/c2ccccc2OCC(O)CNC(C)(C)C)on1.Cl` (stereo not given), the ED20 with Rattus norvegicus [1] is about 21.5 mg/kg; in the assay with Rattus norvegicus [2], about 0.8 mg/kg. Further, the ED50 in the assay on Rattus norvegicus [3] amounted to 0.0074 mg/kg; with Rattus norvegicus [8], 0.21 mg/kg. Besides, the Relative potency is about 6.5 in the assay on Rattus norvegicus [4], 2.2 in the assay filed under Rattus norvegicus [7], 18.9 in the assay with Rattus norvegicus [5] and about 2.2 with Rattus norvegicus [6].
As to `C#CC(C)(C)NCC(O)COc1ccccc1/C=C/c1cc(C)no1.Cl` (stereo not given), the ED20 with Rattus norvegicus [1] was about 46.4 mg/kg; with Rattus norvegicus [2], about 1.25 mg/kg. This molecule also returned an ED50 in the assay on Rattus norvegicus [3] of about 0.0681 mg/kg. The Relative potency in the assay on Rattus norvegicus [4] is reported as 4.2; in the assay with Rattus norvegicus [5], about 2.1; with Rattus norvegicus [6] it was about 1.
As to `Cc1cc(/C=C/c2ccccc2OCC(O)CNC(C)C)no1.Cl` (stereo not given), the results for the ED20 in the assay with Rattus norvegicus [1] and in the assay on Rattus norvegicus [2] were about 46.4 mg/kg and about 2.15 mg/kg, respectively. Besides, the ED50 with Rattus norvegicus [3] is 0.0034 mg/kg. For the same molecule, the Relative potency with Rattus norvegicus [4] is about 2.4; in the assay on Rattus norvegicus [5] it was 41.2; with Rattus norvegicus [6], 1.
Regarding `CC(C)(C)NCC(O)COc1ccccc1/C=C/c1cc(C(C)(C)C)no1.Cl` (stereo not given), the ED20 in the assay on Rattus norvegicus [1] is over 46.4 mg/kg; with Rattus norvegicus [2], over 1 mg/kg. The ED50 with Rattus norvegicus [3] is about 0.0215 mg/kg. The Relative potency in the assay with Rattus norvegicus [5] is on record as about 6.5.
In the case of `CC(CCc1ccccc1)NCC(O)c1ccc(O)c(C(N)=O)c1` (stereo not given) [LABETALOL], the figures for the ED20 in the assay with Rattus norvegicus [1] and in the assay on Rattus norvegicus [2] were 47.7 mg/kg and 5.2 mg/kg, respectively. Besides, the ED50 with Rattus norvegicus [3] turned out to be 0.14 mg/kg; in the assay with Rattus norvegicus [8], 0.47 mg/kg. Also, the Relative potency in the assay with Rattus norvegicus [4], in the assay filed under Rattus norvegicus [7], in the assay on Rattus norvegicus [5] and with Rattus norvegicus [6] was 1 in each case.
